In one assay the target is T1, Adenosine receptor A1 (Rattus norvegicus, UniProt P25099).
T1 sequence (P25099 whole entry): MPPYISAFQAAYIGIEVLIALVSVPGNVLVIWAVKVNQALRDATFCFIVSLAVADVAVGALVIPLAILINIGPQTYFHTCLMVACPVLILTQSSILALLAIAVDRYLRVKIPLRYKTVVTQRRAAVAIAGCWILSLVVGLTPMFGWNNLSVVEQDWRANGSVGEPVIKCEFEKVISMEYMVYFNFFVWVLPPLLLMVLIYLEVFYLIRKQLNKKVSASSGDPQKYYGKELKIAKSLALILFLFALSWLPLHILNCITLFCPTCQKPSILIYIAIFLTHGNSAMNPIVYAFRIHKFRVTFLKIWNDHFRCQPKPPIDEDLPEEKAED
Nature of the assay: Displacement of [3H]N6-PIA from Adenosine A1 receptor from rat whole brain. A digest of the protocol:
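Rat whole-brain membranes (100 µg, pretreated with 0.1 U/mg adenosine deaminase, 10 min, 37 °C) incubated 90 min at 25 °C with 1 nM (R)-[3H]-N6-PIA in 50 mM Tris-HCl pH 7.4. Test compound given at ≥12 concentrations, final Me2SO 1%, 2% or 5%. Nonspecific binding defined with 10 µM 2-chloroadenosine. Bound ligand collected by filtration on glass fiber filters. Ki derived from IC50 via Cheng-Prusoff (Kd 1 nM). At least two experiments in duplicate, mean ± SEM.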

The target in another assay is Adenosine receptor A2a (Rattus norvegicus, UniProt P30543). The assay can be described thus: Inhibition of [3H]CGS-21680 binding to Adenosine A2A receptor of rat striatal membranes. Type of assay: cell membranes, Membrane. Put shortly: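 Rat striatal membranes (150 µg, adenosine deaminase-pretreated) incubated 120 min at 25 °C with 5 nM [3H]CGS 21680 in 50 mM Tris-HCl, 10 mM MgCl2, pH 7.4. Test compound given at ≥12 concentrations, final Me2SO 1%, 2% or 5%. Nonspecific binding defined with 20 µM 2-chloroadenosine. Bound ligand filtered as for the A1 assay. Ki derived from IC50 via Cheng-Prusoff (Kd 14.9 nM). At least two experiments in duplicate, mean ± SEM.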

The target in assay [1] is Adenosine receptors; A1 & A2a (Rattus norvegicus) (UniProt P25099+P30543). The assay can be described thus: Ratio of Binding Constants for adenosine A2A and A1 receptors. Type of assay: protein assay.
Assay [2] has as its target Adenosine receptor A2a (Rattus norvegicus) (UniProt P30543). Nature of the assay: Percent inhibition of [3H]CGS-21680 binding to Adenosine A2A receptor rat striatal membranes. Type of assay: cell membranes. The following applies: Membrane, concentration not given here.

Structures are written as SMILES. Where only a bound is given, the exact number is not on record here.

Broadly, the Ki is a measure of affinity in units of concentration, obtained from inhibition or displacement. A low value points to a stronger hold on the target. Usually inhibition stands for the change of the read-out against control, counted positive when it falls. A high value points to a response far below the control.

Chain of Adenosine receptor A2a (Rattus norvegicus) (P30543 whole entry): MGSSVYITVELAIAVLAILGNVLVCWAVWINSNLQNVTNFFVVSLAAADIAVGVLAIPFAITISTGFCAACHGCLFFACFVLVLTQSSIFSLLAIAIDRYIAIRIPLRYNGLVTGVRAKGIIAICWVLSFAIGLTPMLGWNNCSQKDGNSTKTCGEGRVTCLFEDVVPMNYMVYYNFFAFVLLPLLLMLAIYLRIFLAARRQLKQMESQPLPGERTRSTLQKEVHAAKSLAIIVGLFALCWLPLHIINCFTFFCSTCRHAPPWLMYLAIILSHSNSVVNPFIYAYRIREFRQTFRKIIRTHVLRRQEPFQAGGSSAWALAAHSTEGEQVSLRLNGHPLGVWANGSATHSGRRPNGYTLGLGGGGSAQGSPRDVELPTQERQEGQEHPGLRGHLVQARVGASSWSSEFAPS
Chain of Adenosine receptor A2a (P30543 whole entry): as above
Chain of Adenosine receptors; A1 & A2a (Rattus norvegicus) (P30543 whole entry, looked up, one chain of several): as the sequence (P30543 whole entry) above

In the case of `CCC(Sc1nc(SC)c2cnn(-c3ccccc3)c2n1)C(N)=O` (centres undefined), the results for the Ki on Adenosine receptor A1 and at Adenosine receptor A2a were 0.0084 µM and 0.796 µM, respectively. Moreover, the Ratio in assay [1] is 95.

With `CCCCC(Sc1nc(N)c2cnn(-c3ccccc3)c2n1)C(N)=O` (centres undefined), the Ki on Adenosine receptor A1 is 0.000939 µM; at Adenosine receptor A2a, 0.0883 µM. Besides, the Ratio in assay [1] was found to be 94.

`CCCCC(Sc1nc(SC)c2cnn(-c3ccccc3)c2n1)C(N)=O` (centres undefined) registered a Ki at Adenosine receptor A1 of 0.00681 µM. In assay [2], the inhibition was determined as 12%. Also, the Ratio in assay [1] was > 5900.

As for `CCCC(Sc1nc(N)c2cnn(-c3ccccc3)c2n1)C(N)=O` (centres undefined), the Ki was 0.00108 µM at Adenosine receptor A1 and 0.0353 µM at Adenosine receptor A2a. Further, in assay [1], the Ratio came to 33.

For `CCCCC(Sc1nc(S)c2cnn(-c3ccccc3)c2n1)C(N)=O` (centres undefined), the affinity on Adenosine receptor A1, expressed as Ki, was 0.0372 µM. Also, the inhibition in assay [2] came to 52%. For the same molecule, in assay [1], the Ratio is > 270.

Take `CCCCC(Sc1nc(NC)c2cnn(-c3ccccc3)c2n1)C(N)=O` (centres undefined): the Ki on Adenosine receptor A1 was 0.000745 µM; on Adenosine receptor A2a, 0.247 µM. Moreover, the Ratio in assay [1] turned out to be 332.

On Adenosine receptor A1, `CSc1nc(SC(C(N)=O)C(C)C)nc2c1cnn2-c1ccccc1` (centres undefined) came in with a Ki of 0.0157 µM. Besides, the inhibition in assay [2] worked out at 37%. Also, the Ratio in assay [1] is > 1300.

As to `CCC(Sc1nc(N)c2cnn(-c3ccccc3)c2n1)C(N)=O` (centres undefined), the Ki on Adenosine receptor A1 worked out at 0.00156 µM; on Adenosine receptor A2a, 0.0445 µM. Besides, the Ratio in assay [1] is 29.

Regarding `CCC(Sc1nc(S)c2cnn(-c3ccccc3)c2n1)C(N)=O` (centres undefined), in assay [1], the Ratio came out at 56.

In assay [2], `CC(C)C(Sc1nc(S)c2cnn(-c3ccccc3)c2n1)C(N)=O` (centres undefined) came in with an inhibition of 44%. Besides, in assay [1], the Ratio is > 78.

Consider `CCCC(Sc1nc2c(cnn2-c2ccccc2)c(=S)[nH]1)C(N)=O` (centres undefined), for which the Ki at Adenosine receptor A1 is 0.0563 µM; on Adenosine receptor A2a, 4.45 µM.

Regarding `CCCC(Sc1nc(S)c2cnn(-c3ccccc3)c2n1)C(N)=O` (centres undefined), the Ratio in assay [1] worked out at 79.

For `CC(C)C(Sc1nc(N)c2cnn(-c3ccccc3)c2n1)C(N)=O` (centres undefined), the Ki on Adenosine receptor A1 turned out to be 0.00273 µM; on Adenosine receptor A2a, 0.147 µM. For the same molecule, the Ratio in assay [1] was 54.

On to `CCC(Sc1nc2c(cnn2-c2ccccc2)c(=S)[nH]1)C(N)=O` (centres undefined), for which the Ki amounted to 0.155 µM on Adenosine receptor A1 and 8.75 µM on Adenosine receptor A2a.

On Adenosine receptor A1, `CC(C)C(Sc1nc2c(cnn2-c2ccccc2)c(=S)[nH]1)C(N)=O` (centres undefined) displayed a Ki of 0.256 µM. This counts as sub-micromolar.

For `CCCC(Sc1nc(SC)c2cnn(-c3ccccc3)c2n1)C(N)=O` (centres undefined), the values for the Ki at Adenosine receptor A1 and on Adenosine receptor A2a were 0.00755 µM and 4.38 µM, respectively. In assay [1], the Ratio amounted to 580.
